Our source for the inhibition, IC50 and Ratio IC50 values is ChEMBL document CHEMBL1157724 (Bioorg Med Chem, 2010).

Calls of active or inactive are those of the source. No cut-off for these calls is given here.

The target in assay [1] is T1, DNA topoisomerase 2-alpha (Homo sapiens, UniProt P11388). Put plainly: Inhibition of DNA topoisomerase 2alpha-mediated pBR322 DNA cleavage at 50 uM by SDS-PAGE. Summed up: (§1)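 Topoisomerase IIα (150 ng) with 80 ng pBR322 and 0.5 mM ATP in pH 8.0 Tris/KCl/NaCl/MgCl2/glycerol buffer. Drug added last from DMSO. Incubated 10 min at 37°C, quenched with SDS/EDTA, then proteinase K 30 min at 55°C. Linear DNA resolved on a 1.2% agarose ethidium bromide gel against a HindIII-linearised pBR322 marker.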
T1 sequence (P11388 whole entry): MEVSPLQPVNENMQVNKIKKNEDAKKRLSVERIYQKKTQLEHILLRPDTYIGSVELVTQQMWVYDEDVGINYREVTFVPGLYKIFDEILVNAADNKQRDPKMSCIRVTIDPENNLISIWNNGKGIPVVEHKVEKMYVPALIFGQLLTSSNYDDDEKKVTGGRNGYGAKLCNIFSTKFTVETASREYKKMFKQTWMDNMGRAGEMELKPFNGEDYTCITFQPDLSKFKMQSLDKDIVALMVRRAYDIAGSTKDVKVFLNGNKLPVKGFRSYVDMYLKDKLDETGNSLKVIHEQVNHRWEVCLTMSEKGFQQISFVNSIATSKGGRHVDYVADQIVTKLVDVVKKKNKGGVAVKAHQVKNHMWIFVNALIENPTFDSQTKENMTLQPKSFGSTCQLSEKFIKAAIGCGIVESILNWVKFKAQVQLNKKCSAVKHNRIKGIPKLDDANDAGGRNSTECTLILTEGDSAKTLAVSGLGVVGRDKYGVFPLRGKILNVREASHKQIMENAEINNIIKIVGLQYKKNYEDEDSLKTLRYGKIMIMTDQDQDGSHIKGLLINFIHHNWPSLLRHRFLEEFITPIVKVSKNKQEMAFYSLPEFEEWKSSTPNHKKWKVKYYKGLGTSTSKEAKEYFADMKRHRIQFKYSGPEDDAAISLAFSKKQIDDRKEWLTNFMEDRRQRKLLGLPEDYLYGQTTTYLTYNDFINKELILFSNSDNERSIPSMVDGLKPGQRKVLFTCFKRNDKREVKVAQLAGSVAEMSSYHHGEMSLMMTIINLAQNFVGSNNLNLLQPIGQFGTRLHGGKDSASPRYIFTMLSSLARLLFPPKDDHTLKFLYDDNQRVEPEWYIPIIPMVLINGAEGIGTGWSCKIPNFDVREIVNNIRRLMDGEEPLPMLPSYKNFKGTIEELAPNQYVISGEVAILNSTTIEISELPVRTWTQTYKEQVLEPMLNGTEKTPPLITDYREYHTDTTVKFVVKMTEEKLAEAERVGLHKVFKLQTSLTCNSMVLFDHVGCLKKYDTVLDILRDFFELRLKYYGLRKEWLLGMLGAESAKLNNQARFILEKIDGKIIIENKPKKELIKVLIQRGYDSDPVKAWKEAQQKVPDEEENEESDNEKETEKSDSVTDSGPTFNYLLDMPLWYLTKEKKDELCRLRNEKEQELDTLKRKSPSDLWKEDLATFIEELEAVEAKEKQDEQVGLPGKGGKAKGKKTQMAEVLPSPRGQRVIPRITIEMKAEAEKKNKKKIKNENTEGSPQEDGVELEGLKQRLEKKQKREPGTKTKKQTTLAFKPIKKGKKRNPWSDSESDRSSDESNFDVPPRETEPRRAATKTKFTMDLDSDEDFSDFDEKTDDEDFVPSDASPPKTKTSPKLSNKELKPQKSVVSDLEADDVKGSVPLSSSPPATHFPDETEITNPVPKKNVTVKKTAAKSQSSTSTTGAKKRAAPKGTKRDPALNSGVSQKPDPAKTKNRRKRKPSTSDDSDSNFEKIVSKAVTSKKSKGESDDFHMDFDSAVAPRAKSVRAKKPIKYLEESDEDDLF

Assay [2] concerns the target T1, DNA topoisomerase 2-alpha. Particulars: 50 uM.
Another assay deals with K562. Put plainly: Cytotoxicity against human K562 cells after 72 hrs by MTS assay. Particulars: K562, 72 h. Format: functional, cell-based. In a few lines:
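K562 cells in αMEM with 10% fetal calf serum, 37°C, 5% CO2. Exponentially growing cells seeded at 6000/well. Compound added from DMSO stock (final DMSO 0.5% v/v), continuous exposure for 72 h. MTS added for a further 3 h and absorbance read. Three replicates per concentration. IC50 from a four-parameter logistic fit.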

Assay [3] concerns the target T1, DNA topoisomerase 2-alpha. Particulars: K562, 50 uM.
Assay [4] concerns the target T1, DNA topoisomerase 2-alpha. Particulars: K562, 25 uM.
In assay [5] the target is T1, DNA topoisomerase 2-alpha. Put plainly: Inhibition of DNA topoisomerase 2alpha-mediated pBR322 DNA cleavage at 20 uM by SDS-PAGE.
Assay [6] concerns the target T1, DNA topoisomerase 2-alpha. Put plainly: Inhibition of DNA topoisomerase 2alpha-mediated pBR322 DNA cleavage at 100 uM by SDS-PAGE. In a few lines: as §1
The target in assay [7] is T1, DNA topoisomerase 2-alpha. The assay can be described thus: Ratio of etoposide IC50 to IC50 for drug against human DNA topoisomerase 2alpha-mediated decatenation of kinetoplast plasmid DNA by fluorescent plate reader.
The target in assay [8] is T1, DNA topoisomerase 2-alpha. The assay can be described thus: Inhibition of DNA topoisomerase 2alpha in human K562 cells assessed as protein-DNA covalent complex formation under UV irradiation by scintillation counting. In kind it is cell-based. In a few lines:
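Radiolabelled K562 cells (1.5×10^6/ml, pH 7.4 buffer) given compound (2.5–20 μM), then irradiated or not at 365 nm for 5 min from 16 mm. Incubated 60 min at 37°C in the dark. SDS/KCl-precipitated protein-DNA complexes measured by scintillation, with 3H normalised to 14C. Nine experiments on different days. Paired t-tests of UV versus no UV at each concentration.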

Assay [9] deals with T1, DNA topoisomerase 2-alpha. The assay can be described thus: Inhibition of DNA topoisomerase 2alpha in human K-VP.5 cells assessed as decrease in protein-DNA covalent complex formation at 80 uM by scintillation counting. Format: cell-based. Summed up: (§2)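 K562 or K/VP.5 cells prelabelled 24 h with [3H]thymidine and [14C]leucine. Cells held at 1.5×10^6/ml in HEPES-buffered saline-glucose pH 7.4 and exposed to compound for 60 min at 37°C in the dark. Protein-DNA complexes precipitated with SDS/KCl after lysis and DNA shearing, and counted by scintillation. 3H normalised to 14C protein.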

Assay [10] deals with T1, DNA topoisomerase 2-alpha. The assay can be described thus: Inhibition of DNA topoisomerase 2alpha in human K562 cells assessed as protein-DNA covalent complex formation at 80 uM by scintillation counting. In kind it is cell-based. Summed up: as §2

In turn, `CC[C@@]1(O)C(=O)OCc2c1cc1n(c2=O)Cc2cc3ccccc3nc2-1` gave an inhibition in assay [1] of 40%.
With `COc1cc([C@@H]2c3cc4c(cc3[C@@H](O[C@@H]3O[C@@H]5CO[C@@H](C)O[C@H]5[C@H](O)[C@H]3O)[C@H]3COC(=O)[C@H]23)OCO4)cc(OC)c1O` [ETOPOSIDE], the inhibition entry in assay [2], in assay [3] and in [6] was “Active” each time. The compound also gave an IC50 in the assay on K562 of 420 nM. For the same compound, the inhibition result in assay [4] and in [5] was “inactive” in each case.
Consider `COc1cc([C@@H]2c3cc4c(cc3[C@@H](NC(=O)c3ccc(C5(C(F)(F)F)N=N5)cc3)[C@H]3COC(=O)[C@H]23)OCO4)cc(OC)c1O` [DIAZIRINE], for which the Ratio IC50 in assay [7] is 2. Further, the inhibition result in assay [5] was “inactive”. Besides, the inhibition result in assay [1], in assay [6], in [9] and in assay [10] was “Active” throughout. The inhibition entry in assay [8] was “Dose-dependent effect”.
